ChEMBL document CHEMBL1127320, “Dual-action cephalosporins incorporating a 3'-tertiary-amine-linked quinolone” (J Med Chem, 1994)
Values after ≈ are worked out from the molar mass of the structure shown.

Columns and labels:
Format in all cases: functional
Pseudomonas aeruginosa [1] = test: In vitro minimum inhibitory concentration was measured against Pseudomonas aeruginosa 8780 strain.
Method in brief: (§1)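 Streptococci were tested on brain heart infusion agar plus 20 units/mL catalase, Proteus on Mueller-Hinton with 3% agar, and others on Mueller-Hinton agar. Inocula were 100-fold-diluted overnight cultures, about 3 × 10^4 CFU/spot, read after overnight incubation at 36 °C.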

Proteus vulgaris = test: In vitro minimum inhibitory concentration was measured against Proteus vulgaris 1028BC (beta lactamase producer) strain.; method in brief: as §1
Enterococcus faecalis = test: In vitro minimum inhibitory concentration was measured against Enterococcus faecalis ATCC 29212 strain.; method in brief: as §1
Staphylococcus aureus [2] = test: In vitro minimum inhibitory concentration was measured against Staphylococcus aureus 67-0 (Methicillin resistant) strain.
Micrococcus luteus = test: In vitro minimum inhibitory concentration was measured against Micrococcus luteus ATCC 9341 strain.; method in brief: as §1
Klebsiella pneumoniae = test: In vitro minimum inhibitory concentration was measured against Klebsiella pneumoniae A strain.; method in brief: as §1
Enterobacter cloacae [3] = test: In vitro minimum inhibitory concentration was measured against Enterobacter cloacae p99 (beta lactamase producer) strain.
Serratia marcescens = test: In vitro minimum inhibitory concentration was measured against Serratia marcescens 1071(beta lactamase producer) strain.; method in brief: as §1
Streptococcus pneumoniae = test: In vitro minimum inhibitory concentration was measured against Streptococcus pneumoniae 6301 strain; method in brief: as §1
Pseudomonas aeruginosa [4] = test: In vitro minimum inhibitory concentration was measured against Pseudomonas aeruginosa 18S/H strain.; method in brief: as §1
Citrobacter freundii = test: In vitro minimum inhibitory concentration was measured against Citrobacter freundii BS-16 (beta lactamase producer) strain.
Method in brief: as §1, with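 “MICs were determined by agar dilution with 2-fold dilutions giving final 128–0.0156 µg/mL, extended to 0.000977 µg/mL where needed. Streptococci” for “Streptococci”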

Proteus mirabilis = test: In vitro minimum inhibitory concentration was measured against Proteus mirabilis 90 strain.; method in brief: as §1
Streptococcus pyogenes = test: In vitro minimum inhibitory concentration was measured against Streptococcus pyogenes 4 strain.; method in brief: as §1
Staphylococcus aureus [5] = test: In vitro minimum inhibitory concentration was measured against Staphylococcus aureus smith strain.
Escherichia coli [6] = test: In vitro minimum inhibitory concentration was measured against Escherichia coli TEM-1 (Beta lactamase producer) strain.; method in brief: as §1
Escherichia coli [7] = test: In vitro minimum inhibitory concentration was measured against Escherichia coli ATCC 25922 strain.; method in brief: as §1
Enterobacter cloacae [8] = test: In vitro minimum inhibitory concentration was measured against Enterobacter cloacae 5699 strain.
Staphylococcus aureus [9] = test: In vitro minimum inhibitory concentration was measured against Staphylococcus aureus 753 (Methicillin resistant) strain.
Escherichia coli [10] = test: In vitro minimum inhibitory concentration was measured against Escherichia coli 257 strain.; method in brief: as §1

Which results are given for `CC(=O)OCC1=C(C(=O)O)N2C(=O)[C@@H](NC(=O)C(O)c3ccccc3)[C@H]2SC1` (some centres undefined)?
MIC (Pseudomonas aeruginosa [1]): > 128 µg/mL; MIC (Proteus vulgaris): > 128 µg/mL; MIC (Enterococcus faecalis): 16 µg/mL (≈ 39.4 µM); MIC (Staphylococcus aureus [2]): 64 µg/mL (≈ 157 µM); MIC (Micrococcus luteus): 0.125 µg/mL (≈ 0.308 µM); MIC (Klebsiella pneumoniae): 2 µg/mL (≈ 4.92 µM); MIC (Enterobacter cloacae [3]): > 128 µg/mL; MIC (Serratia marcescens): > 128 µg/mL; MIC (Streptococcus pneumoniae): 0.125 µg/mL (≈ 0.308 µM); MIC (Pseudomonas aeruginosa [4]): > 128 µg/mL; MIC (Citrobacter freundii): > 128 µg/mL; MIC (Proteus mirabilis): 2 µg/mL (≈ 4.92 µM); MIC (Streptococcus pyogenes): 0.063 µg/mL (≈ 0.155 µM); MIC (Staphylococcus aureus [5]): 0.5 µg/mL (≈ 1.23 µM); MIC (Escherichia coli [6]): 8 µg/mL (≈ 19.7 µM); MIC (Escherichia coli [7]): 2 µg/mL (≈ 4.92 µM); MIC (Enterobacter cloacae [8]): 16 µg/mL (≈ 39.4 µM); MIC (Staphylococcus aureus [9]): 128 µg/mL (≈ 315 µM); MIC (Escherichia coli [10]): 2 µg/mL (≈ 4.92 µM)
